Variants at the floor of the assay were thinned out.

B1: tRNA (parent)
chain: GUUCCGUUGGCGUAAUGGUAACGCGUCUCCCUCCUAAGGAGAAGACUGCGGGUUCGAGUCCCGUACGGAACG

Variants of B1 are the subject of this series. The experiment in a line: yeast fitness relative to wild type (ratio to wild type); higher = fitter; tRNA-Arg(CCU), competitive growth, 37 C, YPD. The essentials:
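A pool of Saccharomyces cerevisiae strains, each with a tRNA-Arg(CCU) gene variant at the native genomic locus, was competed in YPD at 37°C for 24 hours across six parallel replicates. The variants had been chemically synthesised at a 3% per-site mutation rate over 69 sites, and gene amplicons before and after competition were read by 100-nucleotide paired-end sequencing. Darwinian fitness relative to wild type rested on changes in genotype frequencies. Genotypes required ≥ 100 starting reads, and estimates < 0.5 were set to 0.5.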
G9C U16C C30A G41C A45C C46G: the yeast fitness is not above 0.5. With G12A A15U A21C U47A the figure was not above 0.5. On to C22G U35C, for which the yeast fitness came to 0.8. With U26G G51C the figure was 0.588; with U2A C4A, 0.914; with U7A G52C G56A, 0.554. With U3A C22G the figure was 0.714. Consider C5A G18C G48C A65C, for which the yeast fitness is not above 0.5.

For U26C C33G U59C, the yeast fitness stood at 0.515. C33G G56C G67C: the yeast fitness was not above 0.5. With C11U C27G A43U G63A the figure was not above 0.5. With G12A C30G A65U the figure was not above 0.5.

Consider C31U U47G A65U, for which the yeast fitness was not above 0.5. Regarding C4A G9A U13G C22U C61A A70C, the yeast fitness is not above 0.5.

On to U2G G6A U13G C49U G56A A70G, for which the yeast fitness is not above 0.5. With C4A U19A C27U G67A the figure was 0.573; with U16A A21G C22U G48C G63C, not above 0.5. With C33U A36C U64C the figure was 0.648. Consider G25A A37C A69U, for which the yeast fitness was 0.684. With G10A U16A A21C the figure was 1; with G10A A21C C34U, not above 0.5; with C29A G39A, 0.725.

Regarding C11G G48A, the yeast fitness came out at 0.582. With U13G U16G C31G C49U A57G the figure was not above 0.5. Turning to U19A C30A A43G C49U G51U C55A, the yeast fitness amounted to 0.528.

As to G17A G25A C34U C55G, the yeast fitness is 0.532. With U53G G56C G67C the figure was 0.605. With C5G A21C U54A A57G the figure was not above 0.5. With A21C C34U the figure was 0.536; with G50A C55U A65G, not above 0.5; with C11A G17C U47A G68C, not above 0.5. As to G6C C60U, the yeast fitness came out at 0.712.

With U28A C55G C62U, the yeast fitness is not above 0.5. With U7G C27G U28G the figure was 0.531; with C24A C29G A45G, not above 0.5; with C5A G18A G25A C31U U47C C61U, not above 0.5. With U13G U26C C49G the figure was not above 0.5; with U3A G25A G38A, 0.583. With A15G U16G G39A A45C C61A the figure was not above 0.5.

Regarding U2C C4A U28C U53C, the yeast fitness is not above 0.5. With C34U C66G the figure was 0.56; with U2C C11A A69U, not above 0.5. Consider U28G C62G, for which the yeast fitness turned out to be 0.587. With C11G A15C C24G C46A the figure was 0.546; with G56C A57U G58A, not above 0.5; with A20G A21G C29G, 0.543. With C4A C66A the figure was 0.569; with U13C G17A U47C A65G, not above 0.5; with U13G G56A, 1.06.

Consider G6A U16C G67C, for which the yeast fitness was not above 0.5. With U2C A14G C29A C33G the figure was 0.565; with A14G C27U U28C, 0.541. With U32C C33A G51C G68A the figure was not above 0.5; with G10A C11G A20G C55G, not above 0.5. With C11U G41A C60G A65G the figure was 0.624; with G12A G25C C30G, not above 0.5. In the case of C5G C22U U26A A65U, the yeast fitness was not above 0.5. With U35C C55A the figure was not above 0.5. With G6C C22A G41A G44C C49U the figure was not above 0.5; with C24G G58C G68A, not above 0.5. On to G9A C61U, for which the yeast fitness was found to be 0.949. As for C34G A45U G50C A57C, the yeast fitness is not above 0.5. With A21G A37G the figure was 0.692; with U2C G50U, 0.825; with G6A G25A, 0.859. With G56A A65U the figure was 0.978; with C29U C33U C66U G67A, 0.598; with C29G C49A G67C, not above 0.5. As for C27A A40G C61G, the yeast fitness was determined as 0.614. In the case of A21G G58C U59C, the yeast fitness was determined as 0.961.

As to A20U A37C G38C, the yeast fitness is not above 0.5.

As for C11A C24G U47G G68C, the yeast fitness is not above 0.5. In the case of A21C C29G G68C, the yeast fitness came out at 0.557. With C22G A45G C49U A70U the figure was not above 0.5.

Regarding U3A G50C G51C G56A, the yeast fitness was not above 0.5. With G6A U16A G63A the figure was 0.569; with C46A G58C, 0.874.

Turning to C5U G6C G39A A45U C46G, the yeast fitness was 0.626.

Take C4A G10A C31A: the yeast fitness was not above 0.5. With U32G U35A A36G C66U the figure was not above 0.5; with A36G C49U C61A, not above 0.5; with G12A C27U A42U C62U, not above 0.5. With C31U A69U A70C the figure was 0.778. As for U2C C49U G56C, the yeast fitness was not above 0.5. C30A C46G G52A G56A: the yeast fitness stood at 0.608.

In the case of C5U A20U, the yeast fitness stood at 0.94.

On to U2A C5A C27U G44A, for which the yeast fitness is not above 0.5. For the variant G6A U64G, the yeast fitness amounted to 0.795. With G23A U59A the figure was 0.791. With A15C C30A G48C G56C the figure was not above 0.5; with C11G A40C, 0.6.

In the case of G17A A20G C27G A36C A65U, the yeast fitness is not above 0.5. With C22U C34U G39A G44A G58C A65C the figure was not above 0.5. With U13C C27G G63C the figure was 0.548; with U3C C30U, 0.879; with U8A C49G A57C, not above 0.5.

As to G41C A42U U64C G68C, the yeast fitness is not above 0.5.

On to U8A C11A A36G C61G, for which the yeast fitness is not above 0.5. On to G6A C27A A36G A70U, for which the yeast fitness was not above 0.5. For U3C A43C, the yeast fitness came out at 1.04. With U2C G39C the figure was 0.774. With A14G C29G C31U A70G the figure was not above 0.5; with U8G A20G A37G A43G A70U, not above 0.5. Consider U3A C4U U8A G10A A21G U53A A65C A70G, for which the yeast fitness was not above 0.5. As for A20U C27G C29A G58A, the yeast fitness is not above 0.5. With U16A A42U U53A the figure was not above 0.5; with U32C A69C, 0.943; with U19A C31G G44C, not above 0.5.

Consider A14G A15G A45U C66U, for which the yeast fitness turned out to be 0.619. With U19C A69C the figure was 0.991; with U3A C27A C30U G41C A43U C49A, not above 0.5; with U7C C49A C62U A70U, not above 0.5. With C11G A14U U19A G25A C34U C60U G68A the figure was 0.517.

For C11U C24G U59A C60A, the yeast fitness is not above 0.5. With C4G G12U A14C C49U C66U the figure was not above 0.5. In the case of U8C U26A A43U A70U, the yeast fitness came out at 0.675. With C33G G51A C55A C66U the figure was 0.56; with C22G C29G C46U G63A A70U, not above 0.5. With C49A G67U the figure was 0.746.

In the case of A20G A21G C24U U59C C62A, the yeast fitness was not above 0.5. With C31U G51A G56C G67C the figure was 0.526; with G23C U54C C66U, not above 0.5. C5G C11G C31G: the yeast fitness was not above 0.5. With G23C C30A U64C the figure was not above 0.5. With U16A C22G G48A the figure was 0.994; with G6C A37G A40U A45C, 0.702. With C30G A36U C61U the figure was 0.504; with A15G G17A U19A U32G, not above 0.5; with C22G C33G A36U, not above 0.5. Consider U2C G6C A65U G67A, for which the yeast fitness was not above 0.5. In the case of A20U C22U U47A, the yeast fitness is not above 0.5. As for G25A C27G C33G G39A C46U C61U A69U, the yeast fitness was not above 0.5. With A21G G56U G58C, the yeast fitness was 0.661. With C4U G17C C49G G50C the figure was 0.652; with G12A G48C U54C, 0.567; with C5G U7C C11G G23C U26C C27U A42U, not above 0.5. For A20U U32C C55U, the yeast fitness was 0.55. With G17A G63C the figure was 0.579; with C22U A40C A70U, 0.545. With A21U G67C the figure was 0.645; with G6C G56A C60G, not above 0.5; with C11U G17C U32A C46A, not above 0.5. With C30U U32A the figure was 0.883; with C11G A15C C46G U59A, not above 0.5; with U13A C33U, 0.754. On to C29A A37G U64A A70U, for which the yeast fitness was not above 0.5.

Turning to A20G C33U G39A A57G U59C, the yeast fitness amounted to 0.517. A37G U53C A57C: the yeast fitness is not above 0.5. C4G A40U A42C A57C: the yeast fitness is not above 0.5. With U7A C11G C27U A37C G51C G67U the figure was 0.504; with C4U G10A, 0.644. With U54G A69U the figure was 0.648.

On to G6C A15G G58C G68A, for which the yeast fitness was not above 0.5. With G25A C31U G38C U54C the figure was 0.654; with C30U A69C, 0.773.

Take C4G A14U A37U U53C A69U: the yeast fitness was not above 0.5. With A14C U26A C29U C49U C62G G68C the figure was 0.519. On to U3C U13C U19A C22U G68C, for which the yeast fitness is not above 0.5.

C11A A40C: the yeast fitness came out at 0.708. For the variant U7A G12A C49U C62G, the yeast fitness is not above 0.5.

As to C22G U32A, the yeast fitness is 0.71. With C29U A45C the figure was 0.778; with A21U A70U, 0.754. For U35C A37C G39A, the yeast fitness is not above 0.5. For C5G A36U G41A, the yeast fitness is not above 0.5. With A45U A65C G68A the figure was 0.567.

As to C31G A45C A65U, the yeast fitness was not above 0.5.
